Screening data from PubChem.
IDH1 mut inh – inhibitors of IDH1 R132H reductase, primary screen, biochemical, plate reader, single point | Isocitrate dehydrogenase [NADP] cytoplasmic (Homo sapiens), O75874 | diaphorase/resazurin fluorescence, 60 min | inhibition, % at 10 µM | 70,000 tested, 0.18% active; in the data active means inhibition above about 34%; inconclusive means no clear call, values can overlap the other calls; inactive means below about 11%
T cruzi growth-1 – T. cruzi intracellular proliferation inhibitors, primary screen, cell-based, beta-gal Tulahuen parasites, NIH3T3 host, luminescence; T. cruzi beta-gal in NIH3T3, GalScreen luminescence, 90 h; inhibition, % at 8.34 µM; 77,000 tested, 5.9% active;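 active means mean inhibition above about 93%, with at least 55% of replicates each passing it, limit read from the data, passing the limit was not always enough; inconclusive means only one of those two conditions holds; inactive means neither condition holds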
Pf Dd2 inh – P. falciparum Dd2 growth inhibitors, primary screen, SYBR Green fluorescence, single dose replicates. 72 h; stronger effect = lower value. activity change, % at 10 µM. 94,000 tested, 2.3% active. AID 1159554, 2015; in the data active means activity change below about -80%; inconclusive means no clear call, values can overlap the other calls
GASC1 inh – inhibitors of GASC-1 (KDM4C) histone demethylase, primary screen, biochemical, single concentration HTS; Lysine-specific demethylase 4C (Homo sapiens), Q9H3R0; GST-KDM4C 2-372, H3K9me3 peptide, LANCE TR-FRET; inhibition, % at 12.5 µM; 96,000 tested, 0.15% active;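 active means mean replicate inhibition above about 25%, with at least 55% of replicates also reaching it, limit read from the data, passing the limit was not always enough; inconclusive means only one of those two conditions met; inactive means neither condition met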
Target sequence (Q9H3R0 2-372 limits assumed): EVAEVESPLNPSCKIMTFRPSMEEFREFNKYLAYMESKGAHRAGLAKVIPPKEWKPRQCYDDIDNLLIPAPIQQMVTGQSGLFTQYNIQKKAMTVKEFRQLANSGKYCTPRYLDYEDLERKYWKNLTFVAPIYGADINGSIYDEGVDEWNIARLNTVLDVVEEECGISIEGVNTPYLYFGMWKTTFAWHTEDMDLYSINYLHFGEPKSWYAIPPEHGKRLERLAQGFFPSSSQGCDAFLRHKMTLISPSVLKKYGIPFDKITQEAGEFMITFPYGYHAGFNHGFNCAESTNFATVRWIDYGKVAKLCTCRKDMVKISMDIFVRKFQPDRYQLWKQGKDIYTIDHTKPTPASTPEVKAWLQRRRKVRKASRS
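Material: GST-tagged GASC-1 (JMJD2C) catalytic fragment, aa 2-372 / Quantity: enzyme final amount 10 nM / Medium: HEPES buffer, pH 7.5, plus ascorbate / Doses: one test concentration per compound / Incubation: 30 min reaction, 60 min detection, RT / Measured by: LANCE TR-FRET / Read-out: inhibition from TR-FRET ratio decrease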
T cruzi growth-2 – T. cruzi intracellular proliferation inhibitors, confirmation, cell-based, NIH3T3 host, beta-gal parasite, luminescence, cherry-pick; shares compounds with T cruzi growth-1; T. cruzi beta-gal in NIH3T3, GalScreen luminescence, 90 h; inhibition, % at 8.35 µM; 5,600 tested, 72% active; AID 651739, 2012;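 active means mean replicate inhibition above about 95% and at least 55% of replicates individually reaching it, limit read from the data; inconclusive means only one of the two criteria is met; inactive means neither criterion is met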
T cruzi growth-3 – inhibitors of intracellular T. cruzi replication, confirmation, NIH3T3 host cells, beta-gal parasites, cherry-pick, set 2. inhibition, % at 2.09 µM. 5,600 tested, 21% active. shares compounds with T cruzi growth-1. T. cruzi beta-gal in NIH3T3, GalScreen luminescence, 90 h;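 active means mean inhibition above about 95%, with at least 55% of replicates also reaching it, limit read from the data; inconclusive means meets just one of the two conditions; inactive means meets neither condition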
NIH3T3 tox – cytotoxicity in mouse NIH/3T3 fibroblasts, confirmation, cytotoxicity control for T. cruzi proliferation inhibitor project, cell-based, cherry-pick, single point; shares compounds with T cruzi growth-1; NIH/3T3 viability, CellTiter-Glo ATP luminescence, 90 h; cytotoxicity (signal decrease), % at 8.35 µM; 5,600 tested, 14% active; AID 651742, 2012;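 active means mean signal decrease across replicates above about 35% based on untreated-well scatter, with enough replicates individually passing, limit read from the data; inconclusive means no rule stated though some were filed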
3T3 cytotox 2 – NIH/3T3 fibroblast cytotoxicity, confirmation, cytotoxicity control, cell-based, cherry-pick, single point, set 2. shares compounds with T cruzi growth-1. NIH/3T3 viability, CellTiter-Glo ATP luminescence, 90 h. inhibition, % at 24.9 µM. 5,600 tested, 56% active;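 active means mean loss of cell viability signal at or above a set limit, and enough replicates individually reaching it; inconclusive means meets only the mean limit or only the replicate share; inactive means meets neither condition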
Hits are given with their value; i = inactive; ? = inconclusive; nt = not tested or not shown. An excerpt weighted towards active compounds, which were near 5.8% of everything screened.

SMILES | IDH1 mut inh | T cruzi growth-1 | Pf Dd2 inh | GASC1 inh | T cruzi growth-2 | T cruzi growth-3 | NIH3T3 tox | 3T3 cytotox 2
CCC(=O)N1CC[C@@H]2[C@H]1c1cc(C#Cc3cccc(F)c3)ccc1N(C)[C@H]2CO | nt | i | i | i | nt | nt | nt | nt
COc1ccccc1NC(=O)N1CC[C@H]2[C@@H]1c1cc(-c3ccc(F)cc3)ccc1N(C)[C@H]2CO | nt | 101 | i | i | 106 | ? | i | 29
C[C@H](CO)N1C[C@H](C)[C@@H](CN(C)Cc2ccc(Oc3ccccc3)cc2)Oc2ccc(NC(=O)Nc3ccc(C(F)(F)F)cc3)cc2C1=O | i | i | i | i | nt | nt | nt | nt
C[C@H]1CN([C@@H](C)CO)S(=O)(=O)c2ccc(C#CC3CCCC3)cc2O[C@H]1CN(C)CC1CC1 | i | ? | i | i | i | i | 48 | 104
COc1cc(Cl)c(C)cc1NC(=O)CSc1nnc(-c2ccncc2)n1C | i | nt | nt | nt | nt | nt | nt | nt
C[C@H](CO)N1C[C@H](C)[C@@H](CN(C)Cc2ccccc2)Oc2ccc(NC(=O)c3ccncc3)cc2CC1=O | i | i | i | i | nt | nt | nt | nt
COc1ccc(CN(C)C[C@H]2OCCCC[C@H](C)Oc3ccc(NC(=O)Nc4ccc5c(c4)OCO5)cc3C(=O)N([C@H](C)CO)C[C@H]2C)cc1 | nt | 105 | i | i | ? | ? | i | 78
C[C@H]1CN([C@@H](C)CO)S(=O)(=O)c2ccc(C3=CCCC3)cc2O[C@@H]1CN(C)Cc1cccnc1 | i | 103 | i | i | 105 | 104 | 55 | 63
O=C(C[C@H]1CC[C@H]2[C@@H](COC[C@H](O)CN2Cc2cccc(Cl)c2)O1)Nc1nccs1 | nt | 133 | i | i | ? | i | i | i
COc1ccc([N+](=O)[O-])cc1CSc1nnc(-c2ccc(NC(C)=O)cc2)n1C | i | nt | nt | nt | nt | nt | nt | nt
C[C@@H]1CCCCO[C@H](CN(C)S(=O)(=O)c2ccc(F)cc2)[C@H](C)CN([C@H](C)CO)C(=O)c2cc(NS(=O)(=O)c3ccc(Cl)cc3)ccc2O1 | i | 100 | i | i | 103 | 110 | i | i
O=C(C[C@H]1CC[C@H]2[C@@H](COC[C@H](O)CN2Cc2ccc(Oc3ccccc3)cc2)O1)Nc1nccs1 | nt | 191 | i | i | 103 | i | i | i
CC(C)CC#Cc1ccc2c(c1)O[C@@H](CN(C)Cc1ccccc1)[C@@H](C)CN([C@H](C)CO)S2(=O)=O | i | i | i | i | nt | nt | nt | nt
CCCC#Cc1ccc([C@H]2[C@@H](CO)N3CCCCN(CC4CCOCC4)C[C@H]23)cc1 | nt | 124.4 | i | i | i | i | i | 100.8
COc1ccc(S(=O)(=O)Nc2ccc3c(c2)C(=O)N([C@@H](C)CO)C[C@H](C)[C@@H](CN(C)S(=O)(=O)c2ccc(OC)cc2)OCCCC[C@H](C)O3)cc1 | i | ? | i | i | 104.2 | i | i | i
C[C@H]1CN([C@@H](C)CO)S(=O)(=O)c2ccc(C3=CCCC3)cc2O[C@H]1CN(C)Cc1ccccc1 | i | 97 | i | i | 96 | i | ? | 107
C[C@H](CO)N1C[C@H](C)[C@@H](CN(C)Cc2ccc(-c3ccccc3)cc2)Oc2ccc(NC(=O)Nc3ccc(C(F)(F)F)cc3)cc2C1=O | nt | ? | -85 | i | nt | nt | nt | nt
COc1ccc(NC(=O)C2CC=CCC2C(=O)Nc2ccccc2Cl)cc1 (stereo unspecified) | i | nt | nt | nt | nt | nt | nt | nt
COc1ccc(S(=O)(=O)N(C)C[C@H]2OCCCC[C@H](C)Oc3ccc(NC(=O)Nc4ccc(C(F)(F)F)cc4)cc3C(=O)N([C@H](C)CO)C[C@@H]2C)cc1 | nt | i | i | i | nt | nt | nt | nt
C[C@@H]1CN([C@@H](C)CO)S(=O)(=O)c2ccc(C#Cc3ccc(F)cc3)cc2O[C@@H]1CN(C)C(=O)NC1CCCCC1 | nt | i | i | i | nt | nt | nt | nt
Cc1ccc(S(=O)(=O)Nc2ccc3c(c2)C(=O)N([C@@H](C)CO)C[C@@H](C)[C@@H](CN(C)S(=O)(=O)c2ccccc2)OCCCC[C@H](C)O3)cc1 | i | 97 | i | nt | 102 | i | i | i
C[C@H]1CN([C@@H](C)CO)S(=O)(=O)c2ccc(-c3ccccc3)cc2O[C@@H]1CN(C)S(=O)(=O)c1ccccc1F | i | 91 | i | i | 99 | i | 37 | 38
OC[C@@H]1[C@H](c2ccc(C#Cc3ccccc3)cc2)[C@@H]2CN(CC3CCOCC3)CCCCN12 | nt | 104.4 | i | i | 106.0 | i | i | 103.2
CO[C@H]1CN(C)C(=O)c2ccc(NC(=O)C3CC3)cc2OC[C@@H](C)N(C(=O)c2cccnc2)C[C@@H]1C | i | 108.6 | i | i | i | i | i | i
O=C(C[C@@H]1CC[C@@H]2[C@H](COC[C@@H](O)CN2C(=O)Nc2ccc(Cl)c(Cl)c2)O1)NCc1ccccc1 | nt | i | i | i | nt | nt | nt | nt
SMILES | IDH1 mut inh | T cruzi growth-1 | Pf Dd2 inh | GASC1 inh | T cruzi growth-2 | T cruzi growth-3 | NIH3T3 tox | 3T3 cytotox 2
O=C(C[C@@H]1CC[C@@H]2[C@H](COC[C@@H](O)CN2Cc2cccc(C(F)(F)F)c2)O1)NCc1ccc(Cl)cc1 | nt | 155 | i | i | i | i | i | ?
C[C@@H]1CN([C@H](C)CO)C(=O)c2cc(NC(=O)C3CCCCC3)ccc2O[C@@H](C)CCCCO[C@@H]1CN(C)Cc1ccc(C(F)(F)F)cc1 | nt | ? | i | i | i | 113 | i | i
CC(C)CC#Cc1ccc2c(c1)O[C@@H](CN(C)C(=O)C1CCCCC1)[C@H](C)CN([C@@H](C)CO)S2(=O)=O | nt | 122 | i | i | 104 | 104 | i | 105
C[C@H](CO)N1C[C@H](C)[C@@H](CN(C)C(=O)c2ccccc2F)Oc2ncc(C#Cc3cccc(F)c3)cc2C1=O | i | 99 | -87 | i | 103 | i | i | i
C[C@H]1CN([C@@H](C)CO)S(=O)(=O)c2ccc(C#Cc3ccccn3)cc2O[C@H]1CN(C)Cc1ccccc1 | i | 112.5 | i | i | 108.7 | i | i | i
COc1ccc2c3c(n(C)c2c1)[C@H](CO)N(Cc1cc(F)ccc1F)CC31CCN(C(C)=O)CC1 | nt | nt | i | i | nt | nt | nt | nt
COc1cccc(NC(=O)CSc2nnc(-c3ccncc3)n2-c2ccc(Br)cc2)c1 | i | nt | nt | nt | nt | nt | nt | nt
CC(NS(=O)(=O)c1ccc(Cl)cc1)C(=O)Nc1ccc(Oc2ccccc2)cc1 (stereo unspecified) | i | nt | nt | nt | nt | nt | nt | nt
C[C@@H]1CN([C@H](C)CO)C(=O)c2cc(NC(=O)Nc3ccc(C(F)(F)F)cc3)ccc2O[C@@H](C)CCCCO[C@H]1CN(C)S(=O)(=O)c1ccc(F)cc1 | nt | i | i | i | nt | nt | nt | nt
Cn1c(SCC(=O)c2ccc([N+](=O)[O-])cc2)nnc1-c1cccnc1 | i | nt | nt | nt | nt | nt | nt | nt
